Results as given in ChEMBL document CHEMBL2390890, “Optimization of a novel potent and selective bacterial DNA helicase inhibitor scaffold from a high throughput screening hit” (Bioorg Med Chem Lett, 2013).
Activity calls are given as the source filed them. The calls are words filed in the database; no cut-off is given here.

Columns and labels:
[1] = Inhibition of Staphylococcus aureus replicative DNA helicase using Hel-5'FAM:Hel-3'BHQ as substrate assessed as DNA duplex strand unwinding by FRET assay
[2] = Inhibition of Bacillus anthracis replicative DNA helicase using Hel-5'FAM:Hel-3'BHQ as substrate assessed as DNA duplex strand unwinding by FRET assay
HeLa = assay: Cytotoxicity against human HeLa cells by MTT assay in presence of serum free media; format: cell-based
Bacillus anthracis = assay: Antibacterial activity against Bacillus anthracis Sterne assessed as inhibition of incorporation of radiolabeled precursors into DNA; format: functional, organism-based
Staphylococcus aureus [3] = assay: (§1) Non-competitive inhibition of Staphylococcus aureus replicative DNA helicase using ATP as substrate
How it was run: (§2)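 S. aureus replicative DNA helicase was tested in a FRET-based unwinding assay. An inhibitor dilution series was run across several ATP concentrations. IC50 at each ATP level came from 4-parameter curve fitting, and the mode of inhibition was assigned from how IC50 shifted with ATP concentration.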

Staphylococcus aureus [4] = assay: (§3) Competitive inhibition of Staphylococcus aureus replicative DNA helicase using DNA as substrate by Dixon plot analysis
How it was run: (§4)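 FRET-based strand-unwinding assay with S. aureus replicative DNA helicase. An inhibitor dilution series was run at several oligonucleotide (DNA substrate) concentrations, the lowest being 3 nM. IC50 at each level came from 4-parameter curve fitting. Ki and the inhibition mode were derived from a Dixon plot of the DNA-variation data.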

[5] = as §1; how it was run: as §2
[6] = as §3; how it was run: as §4
Staphylococcus aureus [7] = assay: Inhibition of Staphylococcus aureus single-strand DNA-stimulated replicative DNA helicase ATPase activity assessed as release of inorganic phosphate at 50 uM after 30 mins by malachite green assay
[8] = Selectivity index, ratio of CC50 for human HeLa cells to IC50 for Staphylococcus aureus replicative DNA helicase; format: functional

SMILES | IC50 [1] [µM] | IC50 [2] [µM] | further results
COc1cc(/C=N/c2nc3ccc4nc(SC)sc4c3s2)cc(OC)c1OC | > 100 |  | 
CCCNc1nc2ccc3nc(NC(=O)c4cccc(OC)c4)sc3c2s1 | 1.3 | 1.1 | CC50 (HeLa): < 0.08 µM
CSc1nc2ccc3nc(NC(=O)Cc4ccccc4)sc3c2s1 |  | 47 | 
CSc1nc2ccc3nc(NC(=O)c4c(F)cccc4F)sc3c2s1 |  | 64.5 | 
CSc1nc2ccc3nc(NC(=O)c4cccc(F)c4)sc3c2s1 |  | 3.3 | 
COc1cc(C(=O)Nc2nc3ccc4nc(SC)sc4c3s2)cc(OC)c1OC | 0.4 | 0.7 | CC50 (HeLa): > 100 µM
CSc1nc2ccc3nc(NC(=O)c4ccccc4Oc4ccccc4)sc3c2s1 |  | > 100 | 
COc1cc(C(=O)Nc2nc3ccc4nc(NCCO)sc4c3s2)cc(OC)c1OC | 0.3 | 0.2 | IC50 (Bacillus anthracis): 17 µM; inhibition (Staphylococcus aureus [3]): Active; inhibition (Staphylococcus aureus [4]): Active; CC50 (HeLa): > 100 µM
CSc1nc2ccc3nc(NC(=O)c4ccc(C)c(C)c4)sc3c2s1 |  | 3.2 | 
CSc1nc2ccc3nc(NC(=O)c4ccc(Oc5ccccc5)cc4)sc3c2s1 |  | > 100 | 
CSc1nc2ccc3nc(NC(=O)c4ccc(C(C)(C)C)cc4)sc3c2s1 |  | > 100 | 
COc1cccc(OC)c1C(=O)Nc1nc2ccc3nc(SC)sc3c2s1 |  | > 100 | 
CSc1nc2ccc3nc(NC(=O)c4cccc(N5C(=O)CCC5=O)c4)sc3c2s1 | 12 | 5 | CC50 (HeLa): > 100 µM
CSc1nc2ccc3nc(NC(=O)c4ccc(C#N)cc4)sc3c2s1 |  | 11 | 
COc1cccc(C(=O)Nc2nc3ccc4nc(N5CCOCC5)sc4c3s2)c1 | 3 | 2.3 | CC50 (HeLa): > 100 µM
CSc1nc2ccc3nc(NC(=O)c4cccc([N+](=O)[O-])c4)sc3c2s1 |  | 2.8 | 
CSc1nc2ccc3nc(NC(=O)c4cc(C)no4)sc3c2s1 |  | > 50 | 
COc1cc(C(=O)Nc2nc3ccc4nc(NCCN(C)C)sc4c3s2)cc(OC)c1OC | 0.2 | 0.2 | CC50 (HeLa): < 0.78 µM
COC(=O)c1ccc(C(=O)Nc2nc3ccc4nc(SC)sc4c3s2)cc1 |  | 3.7 | 
CSc1nc2ccc3nc(NC(=O)CCc4ccccc4)sc3c2s1 |  | > 100 | 
COc1cc(OC)cc(C(=O)Nc2nc3ccc4nc(SC)sc4c3s2)c1 |  | 1.7 | 

SMILES | IC50 [1] [µM] | IC50 [2] [µM] | further results
COc1c(C(=O)Nc2nc3ccc4nc(SC)sc4c3s2)cnn1C |  | > 100 | 
CCOc1ccc(C(=O)Nc2nc3ccc4nc(SC)sc4c3s2)cc1 |  | 6.9 | 
COc1ccc(C(=O)Nc2nc3ccc4nc(SC)sc4c3s2)c(OC)c1 |  | > 100 | 
CSc1nc2ccc3nc(NC(=O)c4ccc5c(c4)OCCO5)sc3c2s1 |  | 3 | 
COc1cccc(C(=O)Nc2nc3ccc4nc(NC(C)C)sc4c3s2)c1 | 80 | 65 | 
CSc1nc2ccc3nc(NC(=O)c4ccc(N5C(=O)CCC5=O)cc4)sc3c2s1 |  | 1.3 | 
COc1cc2ccccc2cc1C(=O)Nc1nc2ccc3nc(SC)sc3c2s1 |  | > 50 | 
CCN(CC)c1ccc(C(=O)Nc2nc3ccc4nc(SC)sc4c3s2)cc1 |  | > 100 | 
CNc1nc2ccc3nc(NC(=O)c4cccc(OC)c4)sc3c2s1 | 2.2 | 0.5 | IC50 [5]: 2 µM; Ki [6]: 2 µM; inhibition (Staphylococcus aureus [7]): inactive; CC50 (HeLa): > 100 µM
CSc1nc2ccc3nc(NC(=O)c4ccccc4Br)sc3c2s1 |  | > 100 | 
CSc1nc2ccc3nc(NC(=O)c4ccco4)sc3c2s1 |  | 102 | 
COc1cc(C(=O)Nc2nc3ccc4nc(N5CCN(C)CC5)sc4c3s2)cc(OC)c1OC | 0.2 | 0.2 | IC50 (Bacillus anthracis): 10 µM; CC50 (HeLa): 2.8 µM
CSc1nc2ccc3nc(NC(=O)c4ccccc4C)sc3c2s1 |  | 6.6 | 
COc1cccc(C(=O)Nc2nc3ccc4nc(NCCO)sc4c3s2)c1 | 4.2 | 2.2 | CC50 (HeLa): > 100 µM
CSc1nc2ccc3nc(NC(=O)c4c(C)cnn4C)sc3c2s1 |  | > 50 | 
COc1cccc(C(=O)Nc2nc3ccc4nc(NC5CCCCC5)sc4c3s2)c1 | > 100 | 90 | 
CSc1nc2ccc3nc(NC(=O)c4ccc(N(C)C)cc4)sc3c2s1 |  | 2.4 | 
COc1ccc(C(=O)Nc2nc3ccc4nc(SC)sc4c3s2)cc1OC |  | 2.1 | 
CSc1nc2ccc3nc(NC(=O)c4ccccc4F)sc3c2s1 |  | 50 | 
CSc1nc2ccc3nc(NC(=O)c4cccc(N(C)C)c4)sc3c2s1 |  | 36 | 
CSc1nc2ccc3nc(NC(=O)c4cccs4)sc3c2s1 |  | 90 | 

SMILES | IC50 [1] [µM] | IC50 [2] [µM] | further results
CSc1nc2ccc3nc(NC(=O)C4CC4)sc3c2s1 |  | > 100 | 
COc1cc(C(=O)Nc2nc3ccc4nc(NCCN5CCOCC5)sc4c3s2)cc(OC)c1OC | 0.2 | 0.2 | CC50 (HeLa): 5.7 µM
COc1cccc(C(=O)Nc2nc3ccc4nc(SC)sc4c3s2)c1 | 6.6 | 12.5 | CC50 (HeLa): 12.4 µM
CSc1nc2ccc3nc(NC(=O)c4ccc(OC(C)C)cc4)sc3c2s1 |  | > 100 | 
COc1cc(CNc2nc3ccc4nc(SC)sc4c3s2)cc(OC)c1OC | > 100 |  | 
CCN(CC)S(=O)(=O)c1ccc(C(=O)Nc2nc3ccc4nc(SC)sc4c3s2)cc1 |  | > 100 | 
CSc1nc2ccc3nc(NC(=O)c4ccc(C)cc4)sc3c2s1 |  | 7.6 | 
CSc1nc2ccc3nc(NC(=O)c4cccc(Br)c4)sc3c2s1 |  | 2.3 | 
CSc1nc2ccc3nc(NC(=O)c4ccccc4Cl)sc3c2s1 |  | > 100 | 
COc1cccc(C(=O)Nc2nc3ccc4nc(NCc5ccccc5)sc4c3s2)c1 | > 100 | 75 | 
COc1cccc(C(=O)Nc2nc3ccc4nc(NCCN5CCOCC5)sc4c3s2)c1 | 2.2 | 0.5 | CC50 (HeLa): 9.6 µM
CSc1nc2ccc3nc(NC(=O)c4ccc(Cl)cc4)sc3c2s1 |  | 5 | 
CNc1nc2ccc3nc(NC(=O)c4cc(OC)c(OC)c(OC)c4)sc3c2s1 | 0.2 | 0.2 | inhibition (Staphylococcus aureus [3]): Active; inhibition (Staphylococcus aureus [4]): Active; inhibition (Staphylococcus aureus [7]): inactive; CC50 (HeLa): > 100 µM; Ratio CC50/IC50 [8]: >500
CSc1nc2ccc3nc(NC(=O)c4cccc(Cl)c4)sc3c2s1 |  | 5.3 | 
CSc1nc2ccc3nc(NC(=O)CN4C(=O)CCC4=O)sc3c2s1 |  | > 100 | 
COc1cccc(C(=O)Nc2nc3ccc4nc(NCC(C)C)sc4c3s2)c1 | 9 | 13 | CC50 (HeLa): 44 µM
CSc1nc2ccc3nc(NC(=O)c4cnccn4)sc3c2s1 |  | 28 | 
CSc1nc2ccc3nc(NC(=O)COc4ccc(Cl)cc4Cl)sc3c2s1 |  | > 100 | 
COc1ccc(C(=O)Nc2nc3ccc4nc(SC)sc4c3s2)cc1 |  | 2.2 | 
COc1cccc(C(=O)Nc2nc3ccc4nc(NCCN(C)C)sc4c3s2)c1 | 1 | 1 | 
